pIC50: −log10 of the molar value.
Columns and labels:
[1] = target: T1, C-C chemokine receptor type 3 (Homo sapiens, UniProt P51677); assay: Inhibitory activity against recombinant human Chemokine receptor type 3 (CCR3) expressed in chinese hamster ovary cells; assay type: cell-based, CHO
T1 sequence (P51677 whole entry): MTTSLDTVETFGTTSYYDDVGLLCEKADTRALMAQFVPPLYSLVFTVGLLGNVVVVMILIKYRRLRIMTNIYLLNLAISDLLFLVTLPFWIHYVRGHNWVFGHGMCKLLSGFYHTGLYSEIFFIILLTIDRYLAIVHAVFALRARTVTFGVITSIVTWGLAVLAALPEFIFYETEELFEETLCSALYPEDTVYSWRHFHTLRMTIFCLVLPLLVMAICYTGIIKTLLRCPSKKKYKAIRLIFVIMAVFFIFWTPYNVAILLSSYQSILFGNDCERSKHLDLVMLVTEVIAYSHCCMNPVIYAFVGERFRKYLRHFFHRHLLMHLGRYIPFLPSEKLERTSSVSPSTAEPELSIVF
Method in brief: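 CHO cells transfected with human CCR3, 5×10^5 per well, incubated 30 min at room temperature with 150 pM (final) 125I-labeled human eotaxin and compound. Binding buffer: RPMI 1640 with 0.5% BSA, 20 mM HEPES, 5 mM MgCl2. Filtration on protamine-treated filter plates, washed with binding buffer plus 0.5 M NaCl, filter counted. Nonspecific binding defined with 100 nM eotaxin. Percent inhibition taken against compound-free total binding. IC50 values are the mean of usually three determinations.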

[2] = target: T2, C-C chemokine receptor type 1 (Homo sapiens, UniProt P32246); assay: Inhibitory activity against human Chemokine receptor type 1 expressed in chinese hamster ovary cells; assay type: cell-based, CHO
T2 sequence (P32246 whole entry): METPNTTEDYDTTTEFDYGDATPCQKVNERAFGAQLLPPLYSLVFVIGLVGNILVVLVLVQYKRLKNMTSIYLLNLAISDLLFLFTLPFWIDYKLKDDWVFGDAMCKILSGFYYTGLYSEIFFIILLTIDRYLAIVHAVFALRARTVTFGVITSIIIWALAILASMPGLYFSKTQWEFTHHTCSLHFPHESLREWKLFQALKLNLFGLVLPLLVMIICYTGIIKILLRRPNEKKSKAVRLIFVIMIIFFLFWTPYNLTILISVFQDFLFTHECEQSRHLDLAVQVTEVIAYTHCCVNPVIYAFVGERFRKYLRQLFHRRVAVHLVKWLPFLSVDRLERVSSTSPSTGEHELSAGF

Compound | pIC50 [1] | pIC50 [2]
N#Cc1cccc(NC(=O)Nc2cc3c(cc2CN2CCC(Cc4ccc(F)cc4)CC2)OCO3)c1 | 7.07 | –
CC(=O)c1cccc(NC(=O)Nc2cc3c(cc2CN2CCC(Cc4ccccc4)CC2)OCO3)c1 | 6.64 | –
O=C(NCc1ccc2c(c1)OCO2)Nc1ccccc1CN1CCC(Cc2ccccc2)CC1 | 5.76 | –
COc1ccc(NC(=O)NCC(CCCN2CCC(O)(c3ccc(Cl)cc3)CC2)(c2ccccc2)c2ccccc2)cc1 | 5.12 | 6.11
COc1ccc(NC(=O)Nc2ccccc2CN2CCC(Cc3ccccc3)CC2)cc1 | 6.12 | < 5.00
N#Cc1cccc(NC(=O)Nc2c(CN3CCC(Cc4ccc(F)cc4)CC3)ccc3ccccc23)c1 | 6.28 | –
COC(=O)c1cccc(NC(=O)Nc2cccc(OC)c2)c1CN1CCC(Cc2ccc(F)cc2)CC1 | 7.96 | –
O=C(NCC(CCCN1CCC(O)(c2ccc(Cl)cc2)CC1)(c1ccccc1)c1ccccc1)Nc1ccccc1 | 5.01 | > 6.11
O=C(Nc1cc(F)ccc1F)Nc1ccccc1CN1CCC(Cc2ccccc2)CC1 | 5.76 | < 4.30
N#Cc1cccc(NC(=O)Nc2ccc(C(N)=O)cc2CN2CCC(Cc3ccc(F)cc3)CC2)c1 | 8.10 | –
c1ccc(CCCCN2CCC(Cc3ccccc3)CC2)cc1 | 5.42 | < 4.30
CN(C)CCNC(=O)NCC(CCCN1CCC(O)(c2ccc(Cl)cc2)CC1)(c1ccccc1)c1ccccc1 | 5.65 | 7.17
OC1(c2ccc(Cl)cc2)CCN(CCCCc2ccccc2)CC1 | 4.84 | –
O=C(NCC(c1ccccc1)c1ccccc1)Nc1ccccc1CN1CCC(C(=O)c2ccccc2)CC1 | 5.41 | –
O=C(Nc1ccccc1CN1CCC(Cc2ccccc2)CC1)NC1CCN(Cc2ccccc2)CC1 | 5.41 | < 4.30
c1ccc(CC2CCN(Cc3ccccc3)CC2)cc1 | 5.08 | < 4.30
COC(=O)c1cccc(NC(=O)Nc2ccccc2)c1CN1CCC(Cc2ccc(F)cc2)CC1 | 8.05 | –
O=C(NCC(CCCN1CCC(O)(c2ccc(Cl)cc2)CC1)(c1ccccc1)c1ccccc1)Nc1ccc(C(F)(F)F)cc1 | 5.28 | 6.05
N#CC(CCCN1CCN(Cc2ccccc2)CC1)(c1ccccc1)c1ccccc1 | 4.85 | < 4.30
O=C(Nc1ccccc1)Nc1ccccc1C(O)CN1CCC(Cc2ccc(F)cc2)CC1 (stereo not drawn) | 7.62 | –
O=C(NCCCCO)NCC(CCCN1CCC(O)(c2ccc(Cl)cc2)CC1)(c1ccccc1)c1ccccc1 | 5.23 | 6.62
C[N+]1(Cc2cc(O)ccc2NC(=O)Nc2cccc(C#N)c2)CCC(Cc2ccccc2)CC1 (stereo not drawn) | 7.68 | –
N#Cc1cccc(NC(=O)Nc2cc(CO)ccc2CN2CCC(Cc3ccccc3)CC2)c1 | 6.94 | –

Compound | pIC50 [1] | pIC50 [2]
COc1cccc(NC(=O)Nc2ccccc2CCN2CCC(Cc3ccccc3)CC2)c1 | 6.74 | < 5.00
O=C(NCCc1ccc(F)cc1)NCC(CCCN1CCC(O)(c2ccc(Cl)cc2)CC1)(c1ccccc1)c1ccccc1 | 5.66 | 6.53
COC(=O)c1cccc(NC(=O)Nc2cccc(C#N)c2)c1CN1CCC(Cc2ccc(F)cc2)CC1 | 8.15 | –
O=C(NCC(CCCN1CCC(O)(c2ccc(Cl)cc2)CC1)(c1ccccc1)c1ccccc1)Nc1cc(F)ccc1F | 5.24 | 5.87
N#Cc1cccc(NC(=O)Nc2ccc(CO)cc2CN2CCC(Cc3ccc(F)cc3)CC2)c1 | 7.26 | –
O=C(Nc1ccc2c[nH]nc2c1)Nc1ccccc1CN1CCC(Cc2ccccc2)CC1 | 6.35 | < 5.00
CC1C2=C(CC=CC2)C(=O)N1CC1CCN(CCc2ccccc2)CC1 (stereo not drawn) | 4.92 | –
O=C(NCC(CCCN1CCC(O)(c2ccc(Cl)cc2)CC1)(c1ccccc1)c1ccccc1)Nc1cccc(C(F)(F)F)c1 | 4.71 | 5.85
O=C(Cc1ccc(F)cc1)Nc1ccccc1CCN1CCC(Cc2ccc(F)cc2)CC1 | 6.82 | –
O=C(Nc1ccccc1)Nc1ccccc1C(O)CN1CCC(Cc2ccccc2)CC1 (stereo not drawn) | 6.60 | –
COC(=O)c1ccc(CN2CCC(Cc3ccccc3)CC2)c(NC(=O)Nc2cccc(OC)c2)c1 | 6.11 | –
Fc1ccc(CCCN2CCC3C(C2)c2cccc4c2N3CC4)cc1 (stereo not drawn) | 6.00 | –
CC(=O)c1cccc(NC(=O)Nc2ccccc2CN2CCC(Cc3ccc(F)cc3)CC2)c1 | 6.90 | –
O=C(NCCc1ccc(F)cc1)Nc1ccccc1CN1CCN(Cc2ccccc2)CC1 | 5.04 | –
COC(=O)c1ccc(NC(=O)Nc2cccc(OC)c2)c(CN2CCC(Cc3ccc(F)cc3)CC2)c1 | 7.19 | –
COc1cccc(NC(=O)Nc2cc3c(cc2CN2CCC(Cc4ccc(F)cc4)CC2)OCO3)c1 | 6.85 | –
N#Cc1cccc(NC(=O)Nc2cccc(CN3CCC(Cc4ccccc4)CC3)c2)c1 | 6.35 | –
O=C(Nc1ccc2[nH]ncc2c1)Nc1cc2c(cc1CN1CCC(Cc3ccccc3)CC1)OCO2 | 6.59 | –
O=C(Nc1ccccc1)Nc1ccccc1CN1CCC(Cc2ccc(F)cc2)CC1 | 6.44 | –
N#Cc1cccc(NC(=O)Nc2ccccc2CCN2CCC(Cc3ccc(F)cc3)CC2)c1 | 7.85 | –
O=C(Nc1ccc(F)cc1)Nc1ccccc1CCN1CCC(Cc2ccc(F)cc2)CC1 | 7.46 | –
CC(=O)c1cccc(NC(=O)Nc2cc3c(cc2CN2CCC(Cc4ccc(F)cc4)CC2)OCO3)c1 | 7.40 | –
O=C(Nc1cccc(CN2CCC(Cc3ccccc3)CC2)c1)Nc1ccc2[nH]ncc2c1 | 6.21 | –

Next, values leading:

pIC50 [1] | pIC50 [2] | Compound
5.42 | – | O=C(NCCc1ccc(F)cc1)Nc1ccccc1CN1CCC(Cc2ccccc2)CC1
5.08 | > 6.11 | O=C(NCc1ccccc1)NCC(CCCN1CCC(O)(c2ccc(Cl)cc2)CC1)(c1ccccc1)c1ccccc1
8.52 | – | N#Cc1cccc(NC(=O)Nc2cccc(C(N)=O)c2CN2CCC(Cc3ccc(F)cc3)CC2)c1
7.96 | – | COc1cccc(NC(=O)Nc2ccccc2CCN2CCC(Cc3ccc(F)cc3)CC2)c1
7.09 | < 5.00 | COc1cccc(NC(=O)Nc2ccccc2C(O)CN2CCC(Cc3ccccc3)CC2)c1 (stereo not drawn)
7.68 | – | COc1cccc(NC(=O)Nc2ccccc2C(O)CN2CCC(Cc3ccc(F)cc3)CC2)c1 (stereo not drawn)
5.89 | – | COc1ccc(NC(=O)NCc2ccccc2CN2CCC(Cc3ccccc3)CC2)cc1
9.00 | – | CC(=O)c1cccc(NC(=O)Nc2cc3c(cc2C[N+]2(C)CCC(Cc4ccc(F)cc4)CC2)OCO3)c1 (stereo not drawn)
7.77 | – | O=C(Nc1ccccc1)Nc1cccc(C(=O)O)c1CN1CCC(Cc2ccc(F)cc2)CC1
5.43 | – | O=C(Nc1cccc(CN2CCC(Cc3ccccc3)CC2)c1)NC1CCN(Cc2ccccc2)CC1
5.33 | – | O=C(Nc1cc(F)ccc1F)Nc1ccccc1CN1CCC(C(=O)c2ccccc2)CC1
5.70 | – | O=C1CC2(CCc3ccccc32)C(=O)N1CC1CCN(CCc2ccccc2)CC1 (stereo not drawn)
6.85 | < 5.00 | N#Cc1cccc(NC(=O)Nc2ccccc2CCN2CCC(Cc3ccccc3)CC2)c1
6.39 | < 5.00 | O=C(Nc1cc(F)ccc1F)Nc1ccccc1C(O)CN1CCC(Cc2ccccc2)CC1 (stereo not drawn)
7.38 | – | COC(=O)c1ccc(NC(=O)Nc2cccc(C(C)=O)c2)c(CN2CCC(Cc3ccc(F)cc3)CC2)c1
5.55 | – | N#Cc1cccc(NC(=O)NCc2ccccc2CN2CCC(Cc3ccccc3)CC2)c1

pIC50 [1] | pIC50 [2] | Compound
7.17 | – | COC(=O)c1ccc(NC(=O)Nc2cccc(C#N)c2)c(CN2CCC(Cc3ccc(F)cc3)CC2)c1
6.51 | – | N#Cc1cccc(NC(=O)Nc2ccccc2CN2CCC(Cc3ccc(F)cc3)CC2)c1
5.62 | – | COc1cccc(NC(=O)NCc2ccccc2CN2CCC(Cc3ccccc3)CC2)c1
4.30 | – | O=C(NCCCO)NC(Cc1ccccc1)c1ccccc1 (stereo not drawn)
7.96 | – | N#Cc1cccc(NC(=O)Nc2ccccc2C(O)CN2CCC(Cc3ccc(F)cc3)CC2)c1 (stereo not drawn)
4.96 | – | O=C(Nc1cc(F)ccc1F)Nc1ccccc1CN1CCC(c2ccccc2)CC1
5.13 | – | O=C(NCc1ccc2c(c1)OCO2)Nc1ccccc1CN1CCC(C(=O)c2ccccc2)CC1
7.33 | – | COc1cccc(NC(=O)Nc2ccc(CO)cc2CN2CCC(Cc3ccc(F)cc3)CC2)c1
7.28 | – | O=C(Nc1ccccc1)Nc1cccc(CO)c1CN1CCC(Cc2ccc(F)cc2)CC1
5.58 | – | O=C(NCC(c1ccccc1)c1ccccc1)Nc1ccccc1CN1CCC(Cc2ccccc2)CC1
8.70 | – | C[N+]1(Cc2cc3c(cc2NC(=O)Nc2cccc(C#N)c2)OCO3)CCC(Cc2ccc(F)cc2)CC1 (stereo not drawn)
5.08 | – | c1ccc(CCCCN2CCN(Cc3ccccc3)CC2)cc1
7.96 | – | C[N+]1(Cc2cc3c(cc2NC(=O)Nc2cccc(C#N)c2)OCO3)CCC(Cc2ccccc2)CC1 (stereo not drawn)
6.44 | – | COc1cccc(NC(=O)Nc2cc(CO)ccc2CN2CCC(Cc3ccccc3)CC2)c1
6.63 | – | N#Cc1cccc(NC(=O)Nc2cc3c(cc2CN2CCC(Cc4ccccc4)CC2)OCO3)c1
6.56 | – | N#Cc1cccc(NC(=O)Nc2ccc(O)cc2CN2CCC(Cc3ccccc3)CC2)c1

— ChEMBL document CHEMBL1135587, “Discovery and structure-activity relationship of N-(ureidoalkyl)-benzyl-piperidines as potent small molecule CC chemokine receptor-3 (CCR3) antagonists” (J Med Chem, 2002)
